Experimental data published in ChEMBL document CHEMBL4316599, “Synthesis, in vitro and in vivo biological evaluation of substituted 3-(5-imidazo[2,1-b]thiazolylmethylene)-2-indolinones as new potent anticancer agents” (Eur J Med Chem, 2019).

test system: CNS carcinoma cell; test: Cytotoxicity against human CNS cancer cells after 48 hrs by SRB assay; type: functional; details: not given
How it was run: (§1)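 NCI-60 screen: single-dose pass at 10^-5 M, then a five-concentration assay from 10^-9 to 10^-4 M (highest 100 μM). Exposure was 48 h under standard NCI protocols. GI50, TGI and LC50 were derived per cell line and averaged by subpanel. Repeated tests are the mean of two experiments.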

| Structure (SMILES) | GI50 [µM] | TGI [µM] |
| --- | --- | --- |
| COc1nc2sc(C)cn2c1/C=C1/C(=O)Nc2ccccc21 | 1.97 | 40.1 |
| COc1nc2sc(C)cn2c1/C=C1/C(=O)Nc2c1ccc1ccccc21 | 0.42 | 38.6 |
| COc1nc2sc(C)cn2c1/C=C1/C(=O)Nc2ccc(O)cc21 | 4.76 | 64 |

same assay, conditions: read-out: LC50 (the source's name)

| Structure (SMILES) | CC50 [µM] |
| --- | --- |
| COc1nc2sc(C)cn2c1/C=C1/C(=O)Nc2ccccc21 | 87.9 |
| COc1nc2sc(C)cn2c1/C=C1/C(=O)Nc2c1ccc1ccccc21 | 82.9 |

test system: Melanoma cell line; test: Cytotoxicity against human melanoma cells after 48 hrs by SRB assay; type: functional; details: not given; how it was run: as §1

| Structure (SMILES) | GI50 [µM] | TGI [µM] |
| --- | --- | --- |
| COc1nc2sc(C)cn2c1/C=C1/C(=O)Nc2ccccc21 | 16.2 | 74.8 |
| COc1nc2sc(C)cn2c1/C=C1/C(=O)Nc2c1ccc1ccccc21 | 0.52 | 43.3 |
| COc1nc2sc(C)cn2c1/C=C1/C(=O)Nc2ccc(O)cc21 | 4.88 | 38.6 |

same assay, conditions: read-out: LC50 (the source's name)

| Structure (SMILES) | CC50 [µM] |
| --- | --- |
| COc1nc2sc(C)cn2c1/C=C1/C(=O)Nc2ccccc21 | 94.9 |
| COc1nc2sc(C)cn2c1/C=C1/C(=O)Nc2c1ccc1ccccc21 | 95 |
| COc1nc2sc(C)cn2c1/C=C1/C(=O)Nc2ccc(O)cc21 | 94 |

test system: Leukemia cell; test: Cytotoxicity against human leukemia cells after 48 hrs by SRB assay; type: functional; details: not given; how it was run: as §1

| Structure (SMILES) | GI50 [µM] | LC50 [µM] | TGI [µM] |
| --- | --- | --- | --- |
| COc1nc2sc(C)cn2c1/C=C1/C(=O)Nc2ccccc21 | 0.5 | 93.7 | 7.25 |
| COc1nc2sc(C)cn2c1/C=C1/C(=O)Nc2c1ccc1ccccc21 | 0.34 | – | 84.8 |
| COc1nc2sc(C)cn2c1/C=C1/C(=O)Nc2ccc(O)cc21 | 3.32 | – | 61.7 |

test system: NSCLC; test: Cytotoxicity against human NSCLC cells after 48 hrs by SRB assay; type: functional; details: not given; how it was run: as §1

| Structure (SMILES) | GI50 [µM] | LC50 [µM] | TGI [µM] |
| --- | --- | --- | --- |
| COc1nc2sc(C)cn2c1/C=C1/C(=O)Nc2ccccc21 | 5.68 | 99 | 65.2 |
| COc1nc2sc(C)cn2c1/C=C1/C(=O)Nc2c1ccc1ccccc21 | 2.82 | 91.4 | 45.3 |
| COc1nc2sc(C)cn2c1/C=C1/C(=O)Nc2ccc(O)cc21 | 7.54 | – | 72 |

test system: not listed separately; test: Cytotoxicity against human COLON cells after 48 hrs by SRB assay; type: functional; details: not given; how it was run: as §1

| Structure (SMILES) | GI50 [µM] | TGI [µM] |
| --- | --- | --- |
| COc1nc2sc(C)cn2c1/C=C1/C(=O)Nc2ccccc21 | 0.8 | 56.8 |
| COc1nc2sc(C)cn2c1/C=C1/C(=O)Nc2c1ccc1ccccc21 | 0.37 | 34.6 |
| COc1nc2sc(C)cn2c1/C=C1/C(=O)Nc2ccc(O)cc21 | 4.79 | 78.2 |

same assay, conditions: read-out: LC50 (the source's name)

| Structure (SMILES) | CC50 [µM] |
| --- | --- |
| COc1nc2sc(C)cn2c1/C=C1/C(=O)Nc2ccccc21 | 93.3 |
| COc1nc2sc(C)cn2c1/C=C1/C(=O)Nc2c1ccc1ccccc21 | 71.1 |
| COc1nc2sc(C)cn2c1/C=C1/C(=O)Nc2ccc(O)cc21 | 98.2 |

test system: Ovarian carcinoma cell; test: Cytotoxicity against human ovarian cancer cells after 48 hrs by SRB assay; type: functional; details: not given; how it was run: as §1

| Structure (SMILES) | GI50 [µM] | LC50 (50% lethal concentration) [µM] | TGI [µM] |
| --- | --- | --- | --- |
| COc1nc2sc(C)cn2c1/C=C1/C(=O)Nc2ccccc21 | 6.29 | 96.3 | 55.6 |
| COc1nc2sc(C)cn2c1/C=C1/C(=O)Nc2c1ccc1ccccc21 | 0.62 | 91.2 | 35.3 |
| COc1nc2sc(C)cn2c1/C=C1/C(=O)Nc2ccc(O)cc21 | 12.8 | – | 63.5 |

test system: Renal cancer cell line; test: Cytotoxicity against human renal cancer cells after 48 hrs by SRB assay; type: functional; details: not given; how it was run: as §1

| Structure (SMILES) | GI50 [µM] | TGI [µM] | LC50 (50% lethal concentration) [µM] |
| --- | --- | --- | --- |
| COc1nc2sc(C)cn2c1/C=C1/C(=O)Nc2ccccc21 | 3.53 | 67.6 | – |
| COc1nc2sc(C)cn2c1/C=C1/C(=O)Nc2c1ccc1ccccc21 | 1.06 | 38.3 | 89.6 |
| COc1nc2sc(C)cn2c1/C=C1/C(=O)Nc2ccc(O)cc21 | 6.58 | 79.4 | – |

test system: Prostatic carcinoma cell; test: Cytotoxicity against human prostate cancer cells after 48 hrs by SRB assay; type: functional; details: not given; how it was run: as §1

| Structure (SMILES) | GI50 [µM] | TGI [µM] |
| --- | --- | --- |
| COc1nc2sc(C)cn2c1/C=C1/C(=O)Nc2ccccc21 | 2.09 | 45 |
| COc1nc2sc(C)cn2c1/C=C1/C(=O)Nc2c1ccc1ccccc21 | 0.3 | 35.2 |
| COc1nc2sc(C)cn2c1/C=C1/C(=O)Nc2ccc(O)cc21 | 7.59 | 96.2 |

same assay, conditions: read-out: LC50 (the source's name)

| Structure (SMILES) | CC50 [µM] |
| --- | --- |
| COc1nc2sc(C)cn2c1/C=C1/C(=O)Nc2c1ccc1ccccc21 | 75.9 |

test system: Breast carcinoma cell; test: Cytotoxicity against human breast cancer cells after 48 hrs by SRB assay; type: functional; details: not given; how it was run: as §1

| Structure (SMILES) | GI50 [µM] | TGI [µM] |
| --- | --- | --- |
| COc1nc2sc(C)cn2c1/C=C1/C(=O)Nc2ccccc21 | 2.52 | 67.3 |
| COc1nc2sc(C)cn2c1/C=C1/C(=O)Nc2c1ccc1ccccc21 | 0.79 | 51.3 |
| COc1nc2sc(C)cn2c1/C=C1/C(=O)Nc2ccc(O)cc21 | 4.57 | 66.2 |

molecular target: Tubulin (Bos taurus, UniProt Q6B856+Q862L2+Q862F3); test: Inhibition of bovine brain tubulin polymerization after 20 mins by spectrophotometric analysis; details: not given
How it was run: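 Bovine brain tubulin (10 μM) in glutamate buffer preincubated with varying compound levels at 30 °C, then chilled to 0 °C. GTP added to 0.4 mM final, then warmed to 30 °C. Assembly followed by turbidity at 350 nm. IC50 is the concentration halving the extent of assembly after 20 min.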

| Structure (SMILES) | IC50 [µM] |
| --- | --- |
| COc1nc2sc(C)cn2c1/C=C1/C(=O)Nc2ccccc21 | 3.4 |

molecular target: T1, Tubulin (Bos taurus) (UniProt Q6B856+Q862L2+Q862F3); test: Inhibition of [3H]colchicine binding to bovine brain tubulin at 5 uM after 20 mins relative to control; details: not given
How it was run: (§2)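 Reaction mixtures held 1 μM tubulin, 5 μM [³H]colchicine and test compound at 5 or 50 μM. Read-out was percent inhibition of colchicine binding.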

| Structure (SMILES) | inhibition [%] |
| --- | --- |
| COc1nc2sc(C)cn2c1/C=C1/C(=O)Nc2ccccc21 | 39 |

molecular target: T1, Tubulin (Bos taurus); test: Inhibition of [3H]colchicine binding to bovine brain tubulin at 50 uM after 20 mins relative to control; details: not given; how it was run: as §2

| Structure (SMILES) | inhibition [%] |
| --- | --- |
| COc1nc2sc(C)cn2c1/C=C1/C(=O)Nc2ccccc21 | 81 |

test system: K562; test: Cytotoxicity against human K562 cells after 48 hrs by SRB assay; type: functional, cell-based; details: not given

| Structure (SMILES) | Activity |
| --- | --- |
| COc1nc2sc(C)cn2c1/C=C1/C(=O)Nc2ccccc21 | Dose-dependent effect |

test system: K562; test: Cell cycle arrest in human K562 cells assessed as mitotic index at IC50 by Giemsa staining-based assay (reference value: 3%); type: functional; details: not given

| Structure (SMILES) | Activity [%] |
| --- | --- |
| COc1nc2sc(C)cn2c1/C=C1/C(=O)Nc2ccccc21 | 42 |

test system: K562; test: Cell cycle arrest in human K562 cells assessed as mitotic index at 5 times IC50 by Giemsa staining-based assay (reference value: 3%); type: functional; details: not given

| Structure (SMILES) | Activity [%] |
| --- | --- |
| COc1nc2sc(C)cn2c1/C=C1/C(=O)Nc2ccccc21 | 61 |

test system: K562; test: Cell cycle arrest in human K562 cells assessed as mitotic index at 10 times IC50 by Giemsa staining-based assay (reference value: 3%); type: functional; details: not given

| Structure (SMILES) | Activity [%] |
| --- | --- |
| COc1nc2sc(C)cn2c1/C=C1/C(=O)Nc2ccccc21 | 80 |

test system: K562; test: Cytotoxicity against human K562 cells after 16 hrs by SRB assay; details: K562, 16 h

| Structure (SMILES) | IC50 [µM] |
| --- | --- |
| COc1nc2sc(C)cn2c1/C=C1/C(=O)Nc2ccccc21 | 1 |
